Experimental data from ChEMBL document CHEMBL4513216, “Probing the Open Global Health Chemical Diversity Library for Multistage-Active Starting Points for Next-Generation Antimalarials” (ACS Infect Dis, 2020).

Test: Toxicity liver stage against HepG2, at 10uM
Assay type: cell-based
Set-up: test concentration 10 uM, cell line HepG2-A16-CD81EGFP
Details: human, HepG2-A16-CD81EGFP cells; read-out: INHIBITION
Summary of the method: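 Uninfected HepG2-A16-CD81EGFP cells, 3 × 10^3 per well, 1536-well, plated on prespotted compound at 10 μM final, parasite-free screening media added to match infected plates; puromycin 10 μM positive, DMSO 0.5% negative; run in parallel with 48 h PbLuc assay at 37 °C, 5% CO2; viability by CellTiter-Glo luminescence, normalized to controls.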

Going from `COC(=O)[C@@H]1CN(S(=O)(=O)c2ccccc2)CCN1S(C)(=O)=O` to `CCC(CC(=O)NS(=O)(=O)C(C)C)c1ccccc1` (stereo not given), the cytotoxicity at 10 µM falls from 0.471% to -49.1%.

First: CCS(=O)(=O)N1CCc2ccc(NC(=O)NC(C)(C)C)cc21
Second: CCCc1nc(C)cc(N2CCNC(C(=O)Nc3ccc(C)nc3)C2)n1 (stereo not given)
The cytotoxicity at 10 µM of the first is higher: -6.69% for the first, -48.5% for the second.

Compared with `Cn1nc(-c2ccccc2)c(Cl)c1C(=O)O`, `O=C(O)c1cc(-c2ccccc2)ns1` is higher in cytotoxicity at 10 µM: -45% for the first, 1.91% for the second.

Compared with `CNC(=O)c1cn(C)c(-c2nc3cc(NC(C)=O)ccc3n2C)c1OC`, `COc1ccc(CN2CCN(C(=O)c3ccc(C)n3C)CC2)cc1` is higher in cytotoxicity at 10 µM: -42.5% for the first, -0.0113% for the second.

Compared with `O=C(Nc1ccccc1F)C1CN(C(=O)c2ccc3c(c2)OCO3)C1`, `OC1(c2ccccc2F)CCN(Cc2ccccc2N2CCCC2)CC1` is higher in cytotoxicity at 10 µM: -5.96% for the first, 13.2% for the second.

First: Cc1ccoc1C(=O)N1CCCC2(CCCN2S(C)(=O)=O)C1 (stereo not given)
Second: Cc1csc(N2CCCN(C(=O)c3occc3C)CC2)n1
The cytotoxicity at 10 µM of the first is lower: -143% for the first, -13.8% for the second.

Going from `O=C(NCC1CC1)[C@H]1CC[C@@H]2[C@@H](CCN2Cc2nccs2)O1` to `Cc1noc(C)c1CN1CC[C@H]2OCC[C@@]2(C(=O)NCC2CC2)C1`, the cytotoxicity at 10 µM falls from 6.93% to -77.2%.

Compared with `CN(C)c1ccc(C(=O)NCC2(c3ccccc3)CCOCC2)cc1`, `CC(Cn1ccnc1)NC(=O)C1(c2ccccc2)CC1` (stereo not given) is lower in cytotoxicity at 10 µM: 6.52% for the first, -5.74% for the second.

Going from `O=C1CNc2ncnc(Nc3cccc(Cn4cccn4)c3)c2N1` to `c1ccc(Cn2ccnc2CNC2CCCOc3ccccc32)cc1` (stereo not given), the cytotoxicity at 10 µM falls from 19.8% to -4.34%.

Compared with `CSc1ccc(-c2noc(CN(Cc3ccccc3)C(C)C)n2)cc1`, `CC(C)c1noc(CCNC(=O)C2COc3ccccc3C2)n1` (stereo not given) is lower in cytotoxicity at 10 µM: 3.88% for the first, -1.24% for the second.

Compared with `CCn1ncc(S(=O)(=O)N2CCCC3(CC=CNC3=O)C2)c1C` (stereo not given), `CCS(=O)(=O)N1CC[C@H]2OCC[C@@]2(C(=O)NC)C1` is lower in cytotoxicity at 10 µM: -7.6% for the first, -72.6% for the second.

Compared with `Cc1n[nH]c(C)c1-c1cnc(CC2CCN(C)C2)cn1` (stereo not given), `Cc1ncccc1CNC1CCCN(Cc2noc(C3CC3)n2)C1` (stereo not given) is higher in cytotoxicity at 10 µM: -2.11% for the first, -1.34% for the second.

First: CC(C)OCc1ccc(CNC(=O)NC2(CO)CCCC2)cc1
Second: COCC[C@]1(O)CCN(CC(=O)NCc2ccccc2C)C[C@H]1C
The cytotoxicity at 10 µM of the first is lower: -48.9% for the first, -5.31% for the second.

Going from `COCCN1CCC(CNc2cnc3ccccc3n2)CC1` to `COc1ccccc1CC(=O)N1CCC(NCc2ccccn2)CC1`, the cytotoxicity at 10 µM rises from -46.6% to -11.5%.

First: COCCN(CCOC)c1ncccc1I
Second: COCCN(C)C[C@@H]1CN(C(=O)c2ccc(O)c(Cl)c2)C[C@@H]1CO
The cytotoxicity at 10 µM of the first is lower: -2.69% for the first, 10.5% for the second.

Going from `CC(C)c1noc(OCc2cccc(C#N)c2)n1` to `COc1ccc(COCC(O)CNC(=O)c2ccc(C#N)cc2)cc1` (stereo not given), the cytotoxicity at 10 µM rises from -43.6% to 0.561%.

First: C[C@H]1C[C@@H]2CCN(Cc3ccco3)C[C@H]2O1
Second: C[C@H]1C[C@H]2CN(Cc3ccccn3)CC[C@@H]2O1
The cytotoxicity at 10 µM of the first is lower: -80.1% for the first, -78.2% for the second.

Compared with `O=C(c1cccc(S(=O)(=O)NC[C@@H]2C[C@H](F)CN2)c1)N1CCCCC1`, `CN1CCCC[C@@H]2[C@H]1[C@@H](c1ccccc1)CCN2C(=O)c1cnccn1` is lower in cytotoxicity at 10 µM: 3.5% for the first, -3.81% for the second.

Going from `CN1CCc2[nH]nc(C(=O)N3CCCC4(CC3)CNC(=O)O4)c2C1` (stereo not given) to `Cc1cc(C(=O)N2CCC3(C2)CN(c2ccsc2)C(=O)CN3C)[nH]n1` (stereo not given), the cytotoxicity at 10 µM falls from -44.6% to -75.2%.

Going from `CN(Cc1n[nH]c2c1CCC2)C(=O)CCc1cc2n(n1)CCNC2` to `CC(C)n1ccnc1CN1CCCN(C(=O)c2cnc[nH]2)CC1`, the cytotoxicity at 10 µM falls from -10.5% to -11.9%.

Compared with `Cc1ncc2c(n1)CN(CC(=O)Nc1ccc(Cl)cn1)CC2`, `CCN1CCN(Cc2ccnc(-c3cccnc3)n2)CC1` is higher in cytotoxicity at 10 µM: -6.19% for the first, -5.23% for the second.

`CNc1snc(C)c1C(=O)N1CCCC(n2cccn2)C1` (stereo not given) and `COCc1nc(C(=O)N2CCCC2c2ccc(OC)cc2)cs1` (stereo not given) are the same in cytotoxicity at 10 µM: -3.81% for the first, -3.81% for the second.

Work on `Cc1ccc2c(c1)CN(C(=O)c1cccnc1)C(CN(C)C)CO2` (stereo not given) yielded a cytotoxicity at 10 µM of -25.5%.
